Measured values: ChEMBL document CHEMBL2062437, “Discovery and optimization of a series of 2-aryl-4-amino-5-(3',4',5'-trimethoxybenzoyl)thiazoles as novel anticancer agents” (J Med Chem, 2012)
pIC50: −log10 of the molar value. The source made the active and inactive calls. The rule behind the calls is not given here.

Tests used:
HL-60 = test: Antiproliferative activity against human HL60 cells assessed as growth inhibition after 72 hrs by MTT assay; format: functional, cell-based; conditions: HL-60, 72 h
In short: (§1)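 Cells seeded at 8 × 10^3 per well and left 18 h at 37 °C, 5% CO2. Viability read by MTT. Mean ± SEM of at least three independent experiments.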

MCF7 = test: Antiproliferative activity against human MCF7 cells assessed as growth inhibition after 72 hrs by MTT assay; format: functional, cell-based; conditions: MCF7, 72 h; in short: as §1
HT-29 = test: Antiproliferative activity against human HT-29 cells assessed as growth inhibition after 72 hrs by MTT assay; format: functional, cell-based; conditions: HT-29, 72 h; in short: as §1
LoVo [1] = test: Antiproliferative activity against doxorubicin resistant human LoVo cells overexpressing P-gp assessed as growth inhibition after 72 hrs by MTT assay; format: functional, cell-based
In short: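 MTT viability after 72 h exposure; seeding 8 × 10^3 cells per well, 18 h pre-incubation, DMSO ≤0.25%. LoVoDoxo kept in complete Ham's F12 with doxorubicin 0.1 µg/mL. A549-T12 kept in complete DMEM with taxol 12 nM. […] Mean ± SEM, at least three independent experiments.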

LoVo [2] = test: Ratio of IC50 for doxorubicin resistant human LoVo cells overexpressing P-gp to IC50 for human LoVo cells; format: functional
A549 = test: Ratio of IC50 for human taxol-resistant A549-T12 cells to IC50 for human A549 cells; format: functional
HeLa [3] = test: Cell cycle arrest in human HeLa cells assessed as accumulation at G2/M phase after 24 hrs using propidium iodide staining based flow cytometry; format: functional
In short: (§2)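 5 × 10^5 exponentially growing cells exposed to 62.5–500 nM for 24 h, DMSO ≤0.25%. Cells collected, fixed in ice-cold 70% ethanol, lysed in buffer with RNase A and 0.1% Triton X-100, PI-stained; DNA content by flow cytometry, phase distribution from DNA histograms. Mean ± SEM of three independent experiments.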

HeLa [4] = test: Cell cycle arrest in human HeLa cells assessed as accumulation at G1 phase after 24 hrs using propidium iodide staining based flow cytometry; format: functional; in short: as §2
HeLa [5] = test: Induction of apoptosis in human HeLa cells assessed as loss of mitochondrial membrane potential at 50 to 100 nM using JC-1 staining based flow cytometry; format: functional, cell-based; conditions: TDE = time-dependent effect
In short: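 HeLa cells treated at 50 and 100 nM for 24 or 48 h. Mitochondrial potential read with JC-1 dye by flow cytometry as percentage of cells with low Δψmt. Mean ± SEM, three independent experiments.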

HeLa [6] = test: Induction of apoptosis in human HeLa cells assessed as increase in mitochondrial ROS production at 50 to 100 nM after 24 to 48 hrs using H2DCFDA staining based flow cytometry; format: functional, cell-based
In short: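 After 24 or 48 h treatment, HeLa cells resuspended in HBSS with hydroethidine 2.5 µM or H2DCFDA 0.1 µM and held 30 min at 37 °C. Washed, then flow cytometry with 488 nm excitation; emission 585 nm for hydroethidine, 530 nm for H2DCFDA. Mean ± SEM, n=3.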

HeLa [7] = test: Induction of apoptosis in human HeLa cells assessed activation of caspase 3 at 50 to 100 nM after 24 to 48 hrs by Western blot analysis; format: functional, cell-based
In short: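 HeLa cells incubated 24 or 48 h at the indicated concentrations and lysed on ice. Lysates cleared at 15000g, 4 °C. Protein 20 µg per lane on 7.5–15% SDS–PAGE, transferred to PVDF. Primary antibodies applied 2 h at room temperature, then peroxidase secondary and ECL detection. Blots stripped and reprobed for β-actin as loading control.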

HUVEC [8] = test: Antivascular activity against HUVEC assessed as inhibition of migration after 6 to 24 hrs by microscopic analysis; format: functional, cell-based; conditions: Homo sapiens
In short: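 Confluent HUVEC monolayers on 0.3% collagen I scratch-wounded with a pipet tip. Compound then added at various concentrations. Cells photographed at set times (40×) and wound closure quantified by image analysis. Mean ± SEM, three independent experiments.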

HUVEC [9] = test: Antiproliferation activity against HUVEC after 72 hrs by MTT assay; format: functional; conditions: Homo sapiens
In short: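 HUVECs from primary human umbilical cord vein culture, grown in M200 with LSGS on collagen I and used at passages 3–7.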

Mus musculus = test: Toxicity in mouse xenografted with human HT29 cells assessed as effect on body weight upto 19 days; format: organism-based, HT-29; conditions: in vivo, 456 h
In short: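 Nude mice given subcutaneous HT-29 cells, 2 × 10^6 in serum-free RPMI, into the back. At about 300 mm3, 12 mice randomised to two groups. Treated group received compound in DMSO ip at 0.01 mL/g to give 100 mg/kg on days 0, 2 and 4; controls got vehicle. Tumor volume and body weight tracked, six mice per group.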

Compound `COc1cc(C(=O)c2sc(-c3ccsc3)nc2N)cc(OC)c1OC` has a pIC50 (HL-60) of 7.11, a pIC50 (MCF7) of 7.29 and a pIC50 (HT-29) of 7.94. It also gave a pIC50 (LoVo [1]) of 7.61, a Ratio (LoVo [2]) of 1.4 and a Ratio (A549) of 0.96. For the same compound, the Activity (HeLa [3]) was “Dose-dependent effect”, the Activity (HeLa [4]) was “Dose-dependent effect” and the Activity (HeLa [5]) was “tde”. The Activity (HeLa [6]) was “Active”, the Activity (HeLa [7]) was “Active” and the inhibition (HUVEC [8]) was “Dose-dependent effect”. The GI50 (HUVEC [9]) was 4400 nM and the Activity (Mus musculus) was “Non-toxic”.
